Data taken from article PMC3979583 (ACS medicinal chemistry letters, 2013).
Like-named read-outs stand apart in the source and are kept apart here.

Key:
Assay type in all cases: cell-based
human CB2 receptors = human CB2 receptors (Homo sapiens, UniProt P34972)
[1] = system: osteoclast (OCL) formation; assay: osteoclast; details: mouse bone marrow mononuclear cells, RANKL plus MCSF
Procedure, shortened: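 Test compound was given at concentrations including 0.1, 1 and 5 μM, alongside a vehicle control. The read-out was inhibition of osteoclastogenesis, expressed as percent suppression of osteoclast formation. Each experiment was run in triplicate, and data were reported as means ± standard deviation.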

cytotoxicity assay = details: 5 μM

Sequence of human CB2 receptors (P34972 whole entry): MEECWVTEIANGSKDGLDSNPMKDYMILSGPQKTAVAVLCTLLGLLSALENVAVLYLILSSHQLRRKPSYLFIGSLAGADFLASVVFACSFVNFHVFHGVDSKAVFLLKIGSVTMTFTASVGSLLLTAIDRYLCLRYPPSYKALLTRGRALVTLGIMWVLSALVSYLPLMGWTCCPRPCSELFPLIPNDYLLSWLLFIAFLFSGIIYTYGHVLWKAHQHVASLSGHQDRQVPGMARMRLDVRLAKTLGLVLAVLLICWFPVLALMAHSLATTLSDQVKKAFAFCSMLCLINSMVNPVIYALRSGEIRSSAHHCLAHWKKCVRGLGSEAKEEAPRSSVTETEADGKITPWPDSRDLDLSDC

Structure (SMILES) | functional behaviour at CB2 receptor (human CB2 receptors; based on LANCE signal change) | inhibition of osteoclastogenesis (in words) [1] | functional behaviour at CB2 receptor (human CB2 receptors) | cytotoxic effects (cytotoxicity assay)
CCN(CC)c1ccc(CN(c2ccccc2)S(=O)(=O)c2ccc(OC)cc2)cc1 [Compound 39] | behaved as CB2 receptor inverse agonists | great inhibition of osteoclastogenesis | – | –
CCN(CC)c1ccc(CN(c2ccccc2)S(=O)(=O)c2ccc(C)cc2)cc1 [Compound 34] | – | great inhibition of osteoclastogenesis | behaved as CB2 receptor inverse agonists | without showing any cytotoxic effects
CCN(CC)c1ccc(CN(c2ncc(C)s2)S(=O)(=O)c2ccc(OC)cc2)cc1 [Compound 45] | behaved as CB2 receptor inverse agonists | great inhibition of osteoclastogenesis | – | –
COc1ccc(S(=O)(=O)N(Cc2ccc(N3CCCCC3)cc2)c2ccccc2)cc1 [Compound 47] | behaved as CB2 receptor inverse agonists | – | – | –
